Experimental data taken from article PMC11584596 (IDCases, 2024).
In brackets after ≈: the same amount, converted by molar mass. Where two headings read alike, the source gives them in different places.

Tests used:
[1] = system: methicillin-resistant Staphylococcus epidermidis (MRSE); assay: Antimicrobial susceptibility; type: cell-based; conditions: for MIC: Staphylococcus epidermidis, MRSE; for MIC^1: MRSE isolate from sample 1 of periprosthetic fluid at diagnosis; for MIC^2: MRSE isolate from sample 2 of periprosthetic fluid at diagnosis
Summary of the method: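 Two MRSE isolates, each recovered from a separate sample of periprosthetic fluid taken by sterile drainage at diagnosis. A susceptibility profile was recorded for each isolate.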

[2] = system: shoulder PJI caused by methicillin-resistant Staphylococcus epidermidis (MRSE); assay: Clinical course of shoulder prosthetic joint infection under oritavancin; type: in vivo, human (patient); conditions: ten sequential doses of 1200 mg over 28 weeks; single patient
[3] = system: Gram-positive infections; conditions: 30 of 32 patients who received at least two doses of oritavancin; cited from earlier work

Row | Molecule | MIC ([1]; read-out: MIC^1) [µg/mL] | MIC ([1]; read-out: MIC^2) [µg/mL] | MIC^1 [1] [µg/mL] | further results
1 | CC1(C)S[C@@H]2[C@H](NC(=O)[C@H](N)c3ccccc3)C(=O)N2[C@H]1C(=O)O [Ampicillin] | > 2 | – | – | –
2 | O=C(O)c1cn(C2CC2)c2cc(N3CCNCC3)c(F)cc2c1=O [Ciprofloxacin] | > 4 | > 4 | – | –
3 | CCC[C@@H]1C[C@@H](C(=O)N[C@@H]([C@H]2O[C@H](SC)[C@H](O)[C@@H](O)[C@H]2O)[C@H](C)Cl)N(C)C1 [Clindamicin] | ≤ 0.25 | 0.25 (≈ 0.588 µM) | – | –
4 | CC[C@H]1OC(=O)[C@H](C)[C@@H](O[C@H]2C[C@@](C)(OC)[C@@H](O)[C@H](C)O2)[C@H](C)[C@@H](O[C@@H]2O[C@H](C)C[C@H](N(C)C)[C@H]2O)[C@](C)(O)C[C@@H](C)C(=O)[C@H](C)[C@@H](O)[C@]1(C)O [Eritromicin] | – | – | ≤ 0.25 | MIC^2 [1]: 1 µg/mL (≈ 1.36 µM)
5 | C[C@@H]1O[C@@H]1P(=O)(O)O [Fosfomicin c/G6P, Fosfomicin] | – | – | ≤ 16 | –
6 | CC(=O)O[C@H]1C[C@@]2(C)[C@@H](C[C@@H](O)[C@H]3[C@@]4(C)CC[C@@H](O)[C@@H](C)[C@@H]4CC[C@@]32C)/C1=C(\CCC=C(C)C)C(=O)O [Fusidic Acid] | > 8 | 16 (≈ 31 µM) | – | –
7 | CNC(C)C1CCC(N)C(OC2C(N)CC(N)C(OC3OCC(C)(O)C(NC)C3O)C2O)O1 (centres unmarked) [Gentamicin] | ≤ 1 | ≤ 0.5 | – | –
8 | CC(=O)NC[C@H]1CN(c2ccc(N3CCOCC3)c(F)c2)C(=O)O1 [Linezolid] | 1 (≈ 2.96 µM) | 2 (≈ 5.93 µM) | – | –
9 | COc1c(N2C[C@@H]3CCCN[C@@H]3C2)c(F)cc2c(=O)c(C(=O)O)cn(C3CC3)c12 [Moxifloxacin] | > 1 | – | – | –
10 | CN[C@H](CC(C)C)C(=O)N[C@H]1C(=O)N[C@@H](CC(N)=O)C(=O)N[C@H]2C(=O)N[C@H]3C(=O)N[C@H](C(=O)N[C@H](C(=O)O)c4cc(O)cc(O)c4-c4cc3ccc4O)[C@H](O[C@H]3C[C@](C)(N)[C@@H](O)[C@H](C)O3)c3ccc(c(Cl)c3)Oc3cc2cc(c3O[C@@H]2O[C@H](CO)[C@@H](O)[C@H](O)[C@H]2O[C@H]2C[C@](C)(NCc3ccc(-c4ccc(Cl)cc4)cc3)[C@@H](O)[C@H](C)O2)Oc2ccc(cc2Cl)[C@H]1O [Oritavancin] | – | – | – | side effects [2]: no side effects reported; clinical success [3]: 93.8%
11 | Cc1onc(-c2ccccc2)c1C(=O)N[C@@H]1C(=O)N2[C@@H]1SC(C)(C)[C@@H]2C(=O)O [Oxacillin] | > 2 | > 2 | – | –
12 | CO[C@H]1/C=C/O[C@@]2(C)Oc3c(C)c(O)c4c(O)c(c(/C=N/N5CCN(C)CC5)c(O)c4c3C2=O)NC(=O)/C(C)=C\C=C\[C@H](C)[C@H](O)[C@@H](C)[C@@H](O)[C@@H](C)[C@H](OC(C)=O)[C@@H]1C [Rifampin] | > 1 | > 2 | – | –
13 | CN(C)[C@@H]1C(O)=C(C(N)=O)C(=O)[C@@]2(O)C(O)=C3C(=O)c4c(O)cccc4[C@@](C)(O)[C@H]3C[C@@H]12 [Tetraciclin] | – | – | 1 (≈ 2.25 µM) | MIC^2 [1]: 2 µg/mL (≈ 4.5 µM)
14 | CN(C)c1cc(NC(=O)CNC(C)(C)C)c(O)c2c1C[C@H]1C[C@H]3[C@H](N(C)C)C(O)=C(C(N)=O)C(=O)[C@@]3(O)C(O)=C1C2=O [Tigeciclin] | – | – | ≤ 0.25 | MIC^2 [1]: 0.25 µg/mL (≈ 0.427 µM)
15 | Daptomicin | – | – | – | MIC^2 [1]: 0.25 µg/mL
16 | Teicoplanin | – | – | < 2 | –
17 | Vancomicin | – | – | 2 | MIC^2 [1]: ≤ 0.5 µg/mL
